Key:
MCF7 [1] = experiment: Effective concentration against human ER positive MCF-7 breast cancer cell line evaluated by luciferase assay; assay type: functional, cell-based
Outline: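 ER-positive MCF-7 cells stably transfected with the ERE_wtc-luc reporter plasmid (MCF-7 2a). Cells were exposed to the compound over a concentration range. ER binding to the estrogen response element drives luciferase expression, which was measured to build concentration–activation curves relative to estradiol. EC50 was taken from these curves.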

[2] = target: Prostaglandin G/H synthase 1 (Ovis aries) (UniProt P05979); experiment: Inhibitory concentration against ovine cyclooxygenase-1 evaluated by enzyme linked immunosorbent assay
MCF7 [3] = experiment: Treatment upon control (T/C) against hormone dependent MCF-7 breast cancer cells at 10 uM concentration; details: Homo sapiens

Row | IC50 [2] | SMILES | EC50 (MCF7 [1]) | T/C at 10 µM (MCF7 [3])
1 | > 200 µM | CCc1c(-c2ccc(O)cc2)nc(-c2ccc(O)cc2)n1-c1ccc(O)cc1 | 77 nM | –
2 | 8.4 µM | Oc1ccc(-c2nc(-c3ccc(O)cc3Cl)cn2-c2ccc(O)cc2)cc1 | – | 50%
3 | 8.4 µM | Oc1ccc(-n2cc(-c3ccc(O)cc3Cl)nc2-c2ccc(O)cc2Cl)cc1 | – | 0%
4 | 12.2 µM | Oc1ccc(-c2cn(-c3ccc(O)cc3)c(-c3ccc(O)cc3)n2)cc1 | – | –
5 | – | C[C@]12CC[C@@H]3c4ccc(O)cc4CC[C@H]3[C@@H]1CC[C@@H]2O [ESTRADIOL] | 0.08 nM | –

— ChEMBL document CHEMBL1141119, “Synthesis and pharmacological evaluation of 1H-imidazoles as ligands for the estrogen receptor and cytotoxic inhibitors of the cyclooxygenase” (J Med Chem, 2005)
